Measurements taken from ChEMBL document CHEMBL3102735, “Enhancing the pharmacodynamic profile of a class of selective COX-2 inhibiting nitric oxide donors” (Bioorg Med Chem, 2014).
The source made the active and inactive calls. The calls are words filed in the database; no cut-off is given here.

Key:
Plasma = test: Metabolic stability in Wistar rat plasma at 10 mg/kg, iv up to 6 hrs by LC-MS/MS analysis; format: ADME, organism-based; parameters: dose 10 mg/kg, route intravenous; conditions: in vivo
[1] = Solubility of the compound in phosphate buffer saline at pH 7.4 after 90 mins by HPLC analysis; format: physicochemical
Method in brief: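 DMSO stock (20 mM) diluted 2 µL into 198 µL PBS 0.01 M pH 7.4 or pepsin-free SGF 0.05 M pH 1.5, duplicate wells, shaken 90 min at 300 rpm. Filtrates analysed by HPLC with photodiode-array detection against seven-point standards (1–200 µM).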

[2] = target: T1, Prostaglandin G/H synthase 2 (Homo sapiens, UniProt P35354); parameters: species or system Blood
T1 sequence (P35354 whole entry): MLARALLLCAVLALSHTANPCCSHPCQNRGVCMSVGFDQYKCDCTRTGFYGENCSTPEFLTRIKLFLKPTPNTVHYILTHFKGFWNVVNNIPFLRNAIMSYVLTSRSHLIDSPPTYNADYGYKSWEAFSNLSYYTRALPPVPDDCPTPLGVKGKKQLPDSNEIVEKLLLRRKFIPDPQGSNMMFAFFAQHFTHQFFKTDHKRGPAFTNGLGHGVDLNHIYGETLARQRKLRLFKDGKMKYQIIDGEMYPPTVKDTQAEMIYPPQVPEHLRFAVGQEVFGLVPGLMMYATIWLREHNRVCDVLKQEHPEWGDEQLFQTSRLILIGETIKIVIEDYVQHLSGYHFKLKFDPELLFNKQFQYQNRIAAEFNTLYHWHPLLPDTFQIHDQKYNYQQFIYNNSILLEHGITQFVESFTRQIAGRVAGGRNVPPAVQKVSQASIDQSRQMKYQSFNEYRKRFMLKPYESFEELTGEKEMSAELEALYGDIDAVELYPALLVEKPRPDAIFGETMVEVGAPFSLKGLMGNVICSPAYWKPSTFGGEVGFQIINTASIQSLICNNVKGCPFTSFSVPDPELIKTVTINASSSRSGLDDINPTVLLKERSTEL

[3] = target: Prostaglandin G/H synthase 1 (Homo sapiens, UniProt P23219); test: Inhibition of COX-1 in human whole blood assessed as thromboxane B2 production by RIA
Chain of Prostaglandin G/H synthase 1 (Homo sapiens, UniProt P23219) (P23219 whole entry): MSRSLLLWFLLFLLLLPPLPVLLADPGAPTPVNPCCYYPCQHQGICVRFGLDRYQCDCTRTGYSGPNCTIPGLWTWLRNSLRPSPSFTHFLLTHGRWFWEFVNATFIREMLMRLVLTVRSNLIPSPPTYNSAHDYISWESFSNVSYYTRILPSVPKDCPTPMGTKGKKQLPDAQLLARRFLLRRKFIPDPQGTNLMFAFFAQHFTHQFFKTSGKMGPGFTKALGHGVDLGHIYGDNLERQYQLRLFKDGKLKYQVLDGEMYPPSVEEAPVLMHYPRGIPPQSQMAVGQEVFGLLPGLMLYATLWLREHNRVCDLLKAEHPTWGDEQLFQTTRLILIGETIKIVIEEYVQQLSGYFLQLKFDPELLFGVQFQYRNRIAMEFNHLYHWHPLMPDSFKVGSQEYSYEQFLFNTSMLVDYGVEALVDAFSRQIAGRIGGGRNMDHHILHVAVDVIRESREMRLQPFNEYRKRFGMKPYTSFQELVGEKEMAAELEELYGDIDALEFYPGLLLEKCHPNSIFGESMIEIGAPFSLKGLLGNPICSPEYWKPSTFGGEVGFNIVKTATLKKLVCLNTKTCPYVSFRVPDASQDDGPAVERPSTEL

Liver = test: Induction of nitric oxide production in Wistar rat liver homogenate assessed as nitrate level at 1 mM after 1 to 150 mins; format: functional, tissue-based
Mus musculus [4] = test: Analgesic activity in po dosed Swiss albino mouse assessed as reduction of acetic acid-induced writhing measured every 10 mins after 5 mins of administration; format: functional, organism-based
Method in brief: (§1)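 Male Swiss albino mice (23–25 g), compound given orally in CMC vehicle; writhing induced by 0.6% acetic acid (10 mL/kg) ip. Stretching movements counted for 10 min, starting 5 min after administration; percent reduction versus CMC-treated animals.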

Mus musculus [5] = test: Antiinflammatory activity in Swiss albino mouse assessed as reduction in carrageenan-induced paw edema at 40 mg/kg, po relative to control; format: functional; parameters: scale not given: the % may be the effect or the level left
Method in brief: (§2)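 Intraplantar carrageenan, compound po in CMC; volume of right hind paw measured 4 h after carrageenan injection and compared with saline/carrageenan-treated controls; percent oedema reduction.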

Mus musculus [6] = test: Antiinflammatory activity in Swiss albino mouse assessed as reduction in carrageenan-induced paw edema at 20 mg/kg, po relative to control; format: functional; parameters: scale not given: the % may be the effect or the level left; method in brief: as §2
Mus musculus [7] = test: Antihyperalgesic activity in Swiss albino mouse assessed as reduction in carrageenan-induced inflammation at 40 mg/kg, po after 120 mins relative to control; format: functional; parameters: scale not given: the % may be the effect or the level left
Mus musculus [8] = test: Antihyperalgesic activity in Swiss albino mouse assessed as reduction in carrageenan-induced inflammation at 40 mg/kg, po after 30 mins relative to control; format: functional; parameters: scale not given: the % may be the effect or the level left
Thoracic aorta = test: Ex vivo vasorelaxant activity in Wistar rat endothelium thoracic aortic ring assessed as reduction of KCl-induced contraction in presence of guanylate cyclase inhibitor ODQ; format: functional
Method in brief: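 Endothelium-denuded thoracic aortic rings from male Wistar rats (250–350 g) in oxygenated Tyrode-type buffer at 37 °C, isometric tension recording. Rings precontracted with 30 mM KCl, then 3-fold increasing compound concentrations (1 nM–10 µM) added, also with 1 µM ODQ preincubated. Emax as % of KCl tone; pIC50; mean ± SE of 6–10 experiments.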

[9] = target: T2, Prostaglandin G/H synthase 1 (Mus musculus, UniProt P22437); test: Inhibition of COX-1 in mouse J774 cells using arachidonic acid as substrate assessed as inhibition of prostaglandin E2 production preincubated for 15 mins followed by substrate addition measured after 30 mins by RIA; format: cell-based
T2 sequence (P22437 whole entry): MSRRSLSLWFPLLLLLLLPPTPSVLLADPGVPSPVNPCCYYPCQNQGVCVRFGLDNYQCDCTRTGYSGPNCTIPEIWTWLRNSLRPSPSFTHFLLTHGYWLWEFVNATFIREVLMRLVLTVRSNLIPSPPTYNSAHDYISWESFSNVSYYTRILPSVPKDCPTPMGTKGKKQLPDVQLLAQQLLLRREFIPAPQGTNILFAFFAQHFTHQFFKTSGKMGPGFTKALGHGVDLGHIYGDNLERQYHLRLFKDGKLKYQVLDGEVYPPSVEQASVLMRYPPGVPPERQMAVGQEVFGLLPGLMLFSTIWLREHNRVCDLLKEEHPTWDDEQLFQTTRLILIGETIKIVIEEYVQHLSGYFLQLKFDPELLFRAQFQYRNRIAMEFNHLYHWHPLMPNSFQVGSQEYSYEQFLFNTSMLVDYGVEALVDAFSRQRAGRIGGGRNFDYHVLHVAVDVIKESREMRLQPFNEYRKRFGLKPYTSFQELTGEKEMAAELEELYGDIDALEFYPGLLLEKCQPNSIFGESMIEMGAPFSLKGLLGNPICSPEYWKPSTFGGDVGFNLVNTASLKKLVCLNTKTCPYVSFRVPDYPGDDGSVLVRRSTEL
Method in brief: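 J774 murine macrophages pretreated 15 min with compound (10 µM; lower concentrations 0.01–1 µM where needed), then incubated 30 min at 37 °C with 15 µM arachidonic acid; supernatant PGE2 measured by RIA. Triplicate wells, mean of three experiments of percent inhibition versus control; IC50 by sigmoidal fit.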

Mus musculus [10] = test: Analgesic activity in Swiss albino mouse assessed as reduction of acetic acid-induced writhing at 10 mg/kg, po measured every 10 mins after 5 mins of administration relative to control; format: functional; parameters: scale not given: the % may be the effect or the level left; method in brief: as §1
Rattus norvegicus = test: Drug metabolism in Wistar rat plasma assessed as 2-(1-(4-fluorophenyl)-2-methyl-5-(4-(methylsulfonyl)phenyl)-1H-pyrrol-3-yl)-N-(2-hydroxyethyl)acetamide metabolite at 10 mg/kg, po up to 6 hrs by LC-MS/MS analysis; format: ADME, organism-based; parameters: dose 10 mg/kg, route oral; conditions: in vivo
Method in brief: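 Male Han Wistar rats, three per route, single 10 mg/kg/5 mL dose iv or po in 5% DMSO, 5% Cremophor EL, 0.1% Tween 80 in 150 mM phosphate buffer pH 7. Jugular-vein blood sampled, plasma methanol-precipitated, parent and hydroxy metabolite quantified by LC–MS/MS in positive ESI MRM mode (LLOQ 1–15 ng/mL).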

Stability (Plasma): Stable
solubility at 1.5 h [1]: > 200 µM
IC50 [2]: 1700 nM
IC50 [3]: 600 nM
IC50 [9]: > 10000 nM
Drug metabolism (Rattus norvegicus): Active
Compound: Cc1c(CC(=O)NCCO[N+](=O)[O-])cc(-c2ccc(S(C)(=O)=O)cc2)n1-c1ccc(F)cc1
Activity (Liver): 38.3 µM
Activity (Mus musculus [4]): Dose-dependent effect
Activity (Mus musculus [5]): 10%
Activity (Mus musculus [6]): 4%
Activity (Mus musculus [7]): 0%
Activity (Mus musculus [8]): 32%
Activity (Thoracic aorta): inactive
Activity (Mus musculus [10]): 63%
